{"source": "ChEMBL document CHEMBL4680093", "about": "(J Med Chem, 2016)", "key": {"[1]": {"tested_on": "Mus musculus", "assay": "In-vivo inhibition of 11beta-HSD1 activity in C57BL/6 mouse epididymal fat assessed as reduction in cortisone to-cortisol conversion at 3 to 30 mg/kg, po measured after 2 to 6 hrs by ELISA", "format": "functional, organism-based", "details": "Epididymal fat pad, dose 3-30 mg/kg, time 2-6 hrs", "method_in_brief": "(§1)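 Male C57BL/6 mice dosed orally once at 3, 10 or 30 mg/kg in sterile water containing 0.5% methylcellulose and 1% Tween80, then sacrificed at 2 or 6 h. Liver and epididymal fat pads incubated ex vivo in culture medium containing cortisone. Cortisol formed was measured by ELISA and reported as % inhibition versus vehicle.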"}, "[2]": {"assay": "Protein binding in human plasma", "format": "ADME, cell-free", "details": "read-out: PPB"}, "[3]": {"assay": "Oral bioavailability in rat at 5 mg/kg", "format": "ADME, organism-based", "details": "in vivo", "method_in_brief": "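Single-dose PK study. The iv dose was given in 10% hydroxypropyl-β-cyclodextrin and the oral dose in 0.5% methylcellulose/1% Tween80. Mouse and rat received 1 mg/kg iv and 5 mg/kg po. Dog received 0.5 mg/kg iv and 4 mg/kg po. CL, Vss, t1/2, AUC, Cmax, tmax and F were derived.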"}, "[4]": {"assay": "Clearance in rat at 1 mg/kg, iv", "format": "ADME, organism-based", "details": "in vivo"}, "[5]": {"molecular_target": "T1, 11-beta-hydroxysteroid dehydrogenase type 2 (Homo sapiens) (UniProt P80365)", "T1 sequence (whole entry)": "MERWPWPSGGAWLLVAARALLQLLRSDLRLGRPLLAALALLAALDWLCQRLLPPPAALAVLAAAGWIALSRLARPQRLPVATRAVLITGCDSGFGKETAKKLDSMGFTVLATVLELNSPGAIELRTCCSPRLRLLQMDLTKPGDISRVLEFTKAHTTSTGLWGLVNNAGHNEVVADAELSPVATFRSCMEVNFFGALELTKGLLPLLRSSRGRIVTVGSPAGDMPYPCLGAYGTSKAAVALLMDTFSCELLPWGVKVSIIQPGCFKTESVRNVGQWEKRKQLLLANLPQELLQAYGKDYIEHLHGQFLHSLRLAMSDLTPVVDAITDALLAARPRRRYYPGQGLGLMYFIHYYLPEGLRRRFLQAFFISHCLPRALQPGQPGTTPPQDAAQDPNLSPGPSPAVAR", "assay": "Inhibition of human 11beta-HSD2 expressed in microsomes at 10 uM relative to control", "details": "Microsome"}, "[6]": {"molecular_target": "T2, Nuclear receptor subfamily 1 group I member 2 (Homo sapiens, UniProt O75469)", "T2 sequence (O75469 whole entry)": "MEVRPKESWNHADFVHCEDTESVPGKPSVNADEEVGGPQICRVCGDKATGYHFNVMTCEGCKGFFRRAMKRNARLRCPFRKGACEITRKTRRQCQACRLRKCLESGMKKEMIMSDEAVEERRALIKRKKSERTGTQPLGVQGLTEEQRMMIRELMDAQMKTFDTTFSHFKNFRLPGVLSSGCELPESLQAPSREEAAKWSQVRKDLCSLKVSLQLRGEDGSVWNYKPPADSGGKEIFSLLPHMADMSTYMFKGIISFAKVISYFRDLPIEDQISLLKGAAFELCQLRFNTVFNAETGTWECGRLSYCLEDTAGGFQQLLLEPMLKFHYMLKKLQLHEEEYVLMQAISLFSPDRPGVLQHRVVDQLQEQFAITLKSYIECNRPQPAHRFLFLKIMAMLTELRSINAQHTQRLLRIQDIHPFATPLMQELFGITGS", "assay": "Activation of PXR (unknown origin) at 10 uM relative to rifampicin", "format": "ADME"}, "[7]": {"assay": "Half life in rat at 1 mg/kg, iv", "format": "ADME, organism-based", "details": "in vivo"}, "[8]": {"tested_on": "Mus musculus", "assay": "In-vivo inhibition of 11beta-HSD1 activity in C57BL/6 mouse liver assessed as reduction in cortisone to-cortisol conversion at 3 to 30 mg/kg, po measured after 2 to 6 hrs by ELISA", "format": "functional, organism-based", "details": "dose 3-30 mg/kg, time 2-6 hrs", "method_in_brief": "as §1"}, "[9]": {"assay": "In-vivo inhibition of 11beta-HSD1 activity in C57BL/6 mouse liver assessed as reduction in cortisone to-cortisol conversion at 3 mg/kg, po measured after 2 hrs by ELISA", "format": "functional", "details": "C57BL/6, Liver", "method_in_brief": "as §1"}, "[10]": {"molecular_target": "T3, Mineralocorticoid receptor (Homo sapiens, UniProt P08235)", "T3 sequence (P08235 whole entry)": "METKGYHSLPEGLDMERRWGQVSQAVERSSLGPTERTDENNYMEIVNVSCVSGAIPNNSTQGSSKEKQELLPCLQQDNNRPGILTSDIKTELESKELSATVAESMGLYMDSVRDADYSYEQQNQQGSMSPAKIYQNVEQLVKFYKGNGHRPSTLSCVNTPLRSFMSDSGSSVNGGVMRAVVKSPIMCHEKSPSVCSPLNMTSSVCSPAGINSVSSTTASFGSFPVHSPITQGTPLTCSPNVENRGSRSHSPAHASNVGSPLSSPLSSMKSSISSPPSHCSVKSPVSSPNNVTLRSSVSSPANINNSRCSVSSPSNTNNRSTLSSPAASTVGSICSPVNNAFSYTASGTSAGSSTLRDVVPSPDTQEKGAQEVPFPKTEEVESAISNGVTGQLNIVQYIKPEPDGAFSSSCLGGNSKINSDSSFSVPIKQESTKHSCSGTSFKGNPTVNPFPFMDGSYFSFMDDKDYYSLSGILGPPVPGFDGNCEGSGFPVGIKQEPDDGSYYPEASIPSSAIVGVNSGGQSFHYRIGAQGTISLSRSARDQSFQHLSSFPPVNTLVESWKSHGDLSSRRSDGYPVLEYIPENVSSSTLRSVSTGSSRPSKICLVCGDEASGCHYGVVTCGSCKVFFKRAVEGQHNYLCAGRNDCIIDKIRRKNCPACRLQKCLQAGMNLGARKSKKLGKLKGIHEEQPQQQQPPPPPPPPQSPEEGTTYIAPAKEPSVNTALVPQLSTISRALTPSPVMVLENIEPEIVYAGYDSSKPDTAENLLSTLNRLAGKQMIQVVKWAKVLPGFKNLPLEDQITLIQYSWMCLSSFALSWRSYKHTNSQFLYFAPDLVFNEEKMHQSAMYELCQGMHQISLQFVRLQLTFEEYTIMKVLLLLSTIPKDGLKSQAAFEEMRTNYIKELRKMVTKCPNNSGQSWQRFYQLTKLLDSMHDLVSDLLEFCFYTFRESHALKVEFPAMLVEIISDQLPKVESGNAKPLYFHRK", "assay": "Agonist activity at mineralocorticoid receptor (unknown origin)"}, "[11]": {"assay": "Drug level in mouse plasma at 10 mg/kg, po measured after 2 hrs post dose", "format": "ADME, organism-based", "details": "in vivo", "method_in_brief": "(§2)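 C57BL/6 mice given a single oral 10 mg/kg dose in 0.5% methylcellulose plus 1% Tween80. Sacrifice at 2 h post-dose, with collection of brain, liver, adipose and plasma. Compound concentration expressed as nmol/g, along with tissue/plasma ratio.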"}, "[12]": {"assay": "Drug level in mouse brain at 10 mg/kg, po measured after 2 hrs post dose", "format": "ADME, organism-based", "details": "in vivo", "method_in_brief": "as §2"}, "[13]": {"assay": "Ratio of drug level in liver to plasma of mouse at 10 mg/kg, po measured after 2 hrs post dose", "format": "ADME, organism-based", "method_in_brief": "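C57BL/6 mice received a single oral dose of 10 mg/kg in 0.5% methylcellulose/1% Tween80. Animals were sacrificed 2 h post-dose. Compound was measured in brain, liver, adipose and plasma (nmol/g), and tissue/plasma ratios were calculated.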"}, "[14]": {"molecular_target": "T1, 11-beta-hydroxysteroid dehydrogenase type 2 (Homo sapiens)", "assay": "Inhibition of human 11beta-HSD2 expressed in microsomes at 1 uM relative to control", "details": "Microsome"}}}
{"smiles": "C[C@@H]1CN(c2ccc(S(C)(=O)=O)cc2F)CCN1c1nccc(C(=O)NC2C3CC4CC2CC(O)(C4)C3)n1", "note": "(some centres undefined)", "values": [{"measurement": "inhibition", "setting": "[1]", "value": "Dose-dependent effect"}, {"measurement": "fraction unbound", "setting": "[2]", "value": 0.01}, {"measurement": "bioavailability", "setting": "[3]", "value": 60, "unit": "%"}, {"measurement": "clearance", "setting": "[4]", "value": 15.5, "unit": "mL/min/kg"}, {"measurement": "inhibition", "setting": "[5]", "value": 17, "unit": "%"}, {"measurement": "Activity", "setting": "[6]", "value": 0, "unit": "%"}, {"measurement": "half-life", "setting": "[7]", "value": 1.8, "unit": "h"}, {"measurement": "inhibition", "setting": "[8]", "value": "Dose-dependent effect"}, {"measurement": "inhibition in vivo at 3 mg/kg", "setting": "[9]", "value": 74, "unit": "%"}, {"measurement": "EC50", "setting": "[10]", "value": "> 5", "unit": "µM"}, {"measurement": "Cp", "setting": "[11]", "value": 10.6, "unit": "nmol/g"}, {"measurement": "Drug uptake", "setting": "[12]", "value": 0.41, "unit": "nmol/g"}, {"measurement": "Kp at 2 h", "setting": "[13]", "value": 2.94}, {"measurement": "inhibition", "setting": "[14]", "value": 6, "unit": "%"}]}
